# Reference: ChEMBL document CHEMBL1212940, “Polyacetylenes from the roots of Polyalthia debilis” (2010)
# Active and inactive are the calls of the source. The calls are words filed in the database; no cut-off is given here.
# Tests used:
# [1] = system: NCI-H187; assay: Cytotoxicity against human NCI-H187 cells; type: functional, cell-based
# [2] = system: KB; assay: Cytotoxicity against human KB cells; type: functional, cell-based
# [3] = system: Candida albicans; assay: Antifungal activity against Candida albicans; type: functional, organism-based
# [4] = system: Mycobacterium tuberculosis; assay: Antimycobacterial activity against Mycobacterium tuberculosis H37Ra by microplate alamar blue assay; type: functional
# Summary of the method: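 Whole-cell microplate Alamar Blue test of M. tuberculosis H37Ra, read out as MIC in µg/mL. Isoniazid and kanamycin sulfate served as reference drugs.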
# [5] = system: Plasmodium falciparum; assay: Antimalarial activity against Plasmodium falciparum; type: functional, organism-based
# [6] = system: BC1; assay: Cytotoxicity against human BC1 cells; type: functional, cell-based
SMILES,Activity [1],Activity [2],Activity [3],MIC [4] [µg/mL],Activity [5],Activity [6]
CCCC/C=C/C#CC#CCCCCCCCCCC[C@H]1C[C@@H](CO)OC1=O [DEBILISONE C],inactive,inactive,inactive,12.5,inactive,inactive
CCCCCCC#CC#CCCCCCCCCCC[C@H]1C[C@@H](CO)OC1=O,inactive,inactive,inactive,–,inactive,inactive
C=CCC/C=C\C#CC#CCCCCCCCCCC[C@H]1C[C@@H](CO)OC1=O,inactive,inactive,inactive,–,inactive,inactive
C=CCCCCCCC#CCCCC[C@@H]1C[C@@H](CO)OC1=O,inactive,inactive,inactive,–,inactive,inactive
CCCCC[C@H](O)C#CC#CCCCCCCCCCC[C@H]1C[C@@H](CO)OC1=O [DEBILISONE B],inactive,inactive,inactive,25,inactive,inactive
C=CCC/C=C/C#CC#CCCCCCCCCCC[C@H]1C[C@@H](CO)OC1=O [DEBILISONE E],inactive,inactive,inactive,25,inactive,inactive
C=CCCCCCCC#CCCCCCCCCCC[C@@H]1C[C@@H](CO)OC1=O,inactive,inactive,inactive,–,inactive,inactive
CCCC/C=C\C#CC#CCCCCCCCCCCCC[C@H]1C[C@@H](CO)OC1=O,inactive,inactive,inactive,–,inactive,inactive
